The values that follow come from ChEMBL document CHEMBL1773015, “2-Arylbenzothiazole, benzoxazole and benzimidazole derivatives as fluorogenic substrates for the detection of nitroreductase and aminopeptidase activity in clinically important bacteria” (Bioorg Med Chem, 2011).

The source made the active and inactive calls. The calls are words filed in the database; no cut-off is given here.

One test concerns Enterococcus faecium. Briefly: Binding affinity to Enterococcus faecium NCTC 7171 nitroreductase assessed as fluorescent colonies after 24 hrs by fluorescence staining.
Test [1] deals with Enterobacter cloacae. Put plainly: Binding affinity to Enterobacter cloacae NCTC 11936 nitroreductase assessed as fluorescent colonies after 24 hrs by fluorescence staining. An outline of the steps:
(§1)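 Columbia agar plates contained substrate at a final 100 mg/L, added from a 1-methyl-2-pyrrolidone solution to molten agar at 50 °C. Inoculum was a 10⁸ CFU/mL suspension in 0.85% saline, spread for single colonies, then incubated at 37 °C in air for 24 h. Colony fluorescence under UV light (365 nm) was graded as strong, moderate, weak or none, with colour noted.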

The next test deals with Listeria monocytogenes. Put plainly: Binding affinity to Listeria monocytogenes NCTC 11994 nitroreductase assessed as fluorescent colonies after 24 hrs by fluorescence staining. An outline of the steps:
as §1

In test [2] the test system is Morganella morganii. Put plainly: Binding affinity to Morganella morganii WS 462403 nitroreductase assessed as fluorescent colonies after 24 hrs by fluorescence staining. The method in brief: as §1
For test [3], the system named is Escherichia coli. Briefly: Binding affinity to Escherichia coli NCTC 10418 nitroreductase assessed as fluorescent colonies after 24 hrs by fluorescence staining. The method in brief:
as §1

Test [4] concerns Staphylococcus aureus. Briefly: Binding affinity to Staphylococcus aureus (MRSA) NCTC 11939 nitroreductase assessed as fluorescent colonies after 24 hrs by fluorescence staining. An outline of the steps: as §1
Test [5] deals with Staphylococcus aureus. Briefly: Binding affinity to Staphylococcus aureus NCTC 6571 nitroreductase assessed as fluorescent colonies after 24 hrs by fluorescence staining. The method in brief: as §1
The test system of test [6] is Serratia marcescens. Put plainly: Binding affinity to Serratia marcescens NCTC 10211 nitroreductase assessed as fluorescent colonies after 24 hrs by fluorescence staining. An outline of the steps: as §1
In test [7] the test system is Staphylococcus epidermidis. Briefly: Binding affinity to Staphylococcus epidermidis NCTC 11047 nitroreductase assessed as fluorescent colonies after 24 hrs by fluorescence staining. The method in brief:
as §1

The next test has as its system Streptococcus pyogenes. Briefly: Binding affinity to Streptococcus pyogenes NCTC 8306 nitroreductase assessed as fluorescent colonies after 24 hrs by fluorescence staining. An outline of the steps:
as §1

The next test concerns Enterococcus faecalis. Put plainly: Binding affinity to Enterococcus faecalis NCTC 775 nitroreductase assessed as fluorescent colonies after 24 hrs by fluorescence staining. The method in brief: as §1
Test [8] has as its system Pseudomonas aeruginosa. Put plainly: Binding affinity to Pseudomonas aeruginosa NCTC 10662 nitroreductase assessed as fluorescent colonies after 24 hrs by fluorescence staining. An outline of the steps: as §1
For test [9], the system named is Providencia rettgeri. Put plainly: Binding affinity to Providencia rettgeri NCTC 7475 nitroreductase assessed as fluorescent colonies after 24 hrs by fluorescence staining. The method in brief: as §1
Test [10] deals with Providencia rettgeri. Briefly: Binding affinity to Providencia rettgeri NCTC 7475 aminopeptidase assessed as fluorescent colonies after 24 hrs by fluorescence staining. The method in brief: (§2)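 Substrate in 1-methyl-2-pyrrolidone was mixed into molten Columbia agar at 50 °C (final 100 mg/L). NCTC strains were subcultured on Columbia agar and suspended in 0.85% saline to 10⁸ CFU/mL by densitometer. Plates were spread for single colonies and incubated at 37 °C in air for 24 h. Colonies were viewed under UV light (365 nm) and fluorescence intensity and colour scored visually; growth was also scored.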

Test [11] relates to Pseudomonas aeruginosa. Briefly: Binding affinity to Pseudomonas aeruginosa NCTC 10662 aminopeptidase assessed as fluorescent colonies after 24 hrs by fluorescence staining. An outline of the steps: as §2
Test [12] deals with Enterobacter cloacae. Put plainly: Binding affinity to Enterobacter cloacae NCTC 11936 aminopeptidase assessed as fluorescent colonies after 24 hrs by fluorescence staining. An outline of the steps: as §2
The subject of test [13] is Escherichia coli. Briefly: Binding affinity to Escherichia coli NCTC 10418 aminopeptidase assessed as fluorescent colonies after 24 hrs by fluorescence staining. An outline of the steps: as §2
In test [14] the test system is Morganella morganii. Briefly: Binding affinity to Morganella morganii WS 462403 aminopeptidase assessed as fluorescent colonies after 24 hrs by fluorescence staining. The method in brief: as §2
Test [15] deals with Serratia marcescens. Briefly: Binding affinity to Serratia marcescens NCTC 10211 aminopeptidase assessed as fluorescent colonies after 24 hrs by fluorescence staining. The method in brief: as §2

Regarding `O=[N+]([O-])c1ccccc1-c1nc2ccccc2s1`, the result in the test with Enterococcus faecium, with Listeria monocytogenes, in the test with Streptococcus pyogenes, with Enterococcus faecalis and in the test with Pseudomonas aeruginosa [8] was inactive. Moreover, the outcome in the test with Enterobacter cloacae [1], with Morganella morganii [2], in the test with Escherichia coli [3], in the test on Staphylococcus aureus [4], with Staphylococcus aureus [5] and with Serratia marcescens [6] was Active. In addition, the outcome (in test [7]; in the test on Providencia rettgeri [9]) was Active.

Regarding `Cn1c(-c2ccccc2[N+](=O)[O-])nc2ccccc21`, the result with Enterococcus faecium, in the test on Enterobacter cloacae [1], with Listeria monocytogenes, in the test with Escherichia coli [3], in the test with Staphylococcus aureus [4] and in the test with Staphylococcus aureus [5] was inactive. Further, the outcome (in the test with Serratia marcescens [6]; in [7]; with Streptococcus pyogenes; with Enterococcus faecalis; with Pseudomonas aeruginosa [8]; with Providencia rettgeri [9]) was inactive. In addition, the result with Morganella morganii [2] was Active.

Take `NCCC(=O)Nc1ccccc1-c1nc2ccccc2o1`: the outcome in the test with Providencia rettgeri [10], with Pseudomonas aeruginosa [11], in the test on Enterobacter cloacae [12], in the test on Escherichia coli [13], with Morganella morganii [14] and in the test with Serratia marcescens [15] was Active.

For the compound `O=[N+]([O-])c1ccc(F)cc1-c1nc2ccccc2o1`, the result (in the test on Enterococcus faecium; in the test with Listeria monocytogenes; in test [7]; in the test with Streptococcus pyogenes; in the test with Enterococcus faecalis; in the test on Pseudomonas aeruginosa [8]) was inactive. For the same compound, the outcome in the test with Enterobacter cloacae [1], with Morganella morganii [2], in the test with Escherichia coli [3], in the test on Staphylococcus aureus [4], in the test with Staphylococcus aureus [5] and in the test with Serratia marcescens [6] was Active. Also, the result in the test with Providencia rettgeri [9] was Active.

As for `COc1cc(-c2nc3ccccc3o2)c([N+](=O)[O-])cc1OC`, the outcome (in the test with Enterococcus faecium; in the test with Listeria monocytogenes; in [7]; in the test with Streptococcus pyogenes; in the test on Enterococcus faecalis; with Pseudomonas aeruginosa [8]) was inactive. Moreover, the outcome in the test with Enterobacter cloacae [1], with Morganella morganii [2], in the test on Escherichia coli [3], in the test on Staphylococcus aureus [4], in the test on Staphylococcus aureus [5] and in the test on Serratia marcescens [6] was Active. Besides, the outcome in the test on Providencia rettgeri [9] was Active.

As for `O=[N+]([O-])c1ccc(F)cc1-c1nc2ccccc2s1`, the result (in the test on Enterococcus faecium; in the test on Listeria monocytogenes; in test [7]; with Streptococcus pyogenes; with Enterococcus faecalis; with Pseudomonas aeruginosa [8]) was inactive. Moreover, the result in the test on Enterobacter cloacae [1], in the test on Morganella morganii [2], with Escherichia coli [3], in the test on Staphylococcus aureus [4], in the test on Staphylococcus aureus [5] and in the test on Serratia marcescens [6] was Active. The result in the test on Providencia rettgeri [9] was Active.

Take `C[C@H](N)C(=O)Nc1ccccc1-c1nc2ccccc2o1`: the result with Providencia rettgeri [10], with Pseudomonas aeruginosa [11], in the test on Enterobacter cloacae [12], in the test with Escherichia coli [13], in the test with Morganella morganii [14] and with Serratia marcescens [15] was Active.

As to `Cn1c(-c2cc(Cl)ccc2[N+](=O)[O-])nc2ccccc21`, the result (in the test with Enterococcus faecium; with Listeria monocytogenes; in test [7]; in the test on Streptococcus pyogenes; in the test with Enterococcus faecalis) was inactive. For the same compound, the result with Enterobacter cloacae [1], in the test with Morganella morganii [2], with Escherichia coli [3], in the test with Staphylococcus aureus [4], in the test with Staphylococcus aureus [5] and in the test with Serratia marcescens [6] was Active. Also, the result with Pseudomonas aeruginosa [8] and in the test on Providencia rettgeri [9] was Active.

On to `O=[N+]([O-])c1ccccc1-c1nc2ccccc2o1`, for which the outcome in the test with Enterococcus faecium, in the test with Listeria monocytogenes, with Streptococcus pyogenes and in the test with Enterococcus faecalis was inactive. The result with Enterobacter cloacae [1], with Morganella morganii [2], in the test with Escherichia coli [3], in the test on Staphylococcus aureus [4], in the test on Staphylococcus aureus [5] and with Serratia marcescens [6] was Active. In addition, the outcome (in [7]; in the test with Pseudomonas aeruginosa [8]; with Providencia rettgeri [9]) was Active.

`O=[N+]([O-])c1ccc(Cl)cc1-c1nc2ccccc2s1`: the outcome (in the test with Enterococcus faecium; in the test with Listeria monocytogenes; in test [7]; in the test on Streptococcus pyogenes; with Enterococcus faecalis) was inactive. In addition, the result with Enterobacter cloacae [1], in the test with Morganella morganii [2], in the test on Escherichia coli [3], in the test with Staphylococcus aureus [4], in the test with Staphylococcus aureus [5] and in the test on Serratia marcescens [6] was Active. Besides, the outcome with Pseudomonas aeruginosa [8] and with Providencia rettgeri [9] was Active.

Turning to `O=[N+]([O-])c1ccc(Cl)cc1-c1nc2ccccc2o1`, the result (with Enterococcus faecium; in the test with Listeria monocytogenes; in test [7]; with Streptococcus pyogenes; in the test on Enterococcus faecalis) was inactive. In addition, the result in the test with Enterobacter cloacae [1], with Morganella morganii [2], in the test on Escherichia coli [3], in the test on Staphylococcus aureus [4], in the test on Staphylococcus aureus [5] and in the test on Serratia marcescens [6] was Active. In addition, the outcome with Pseudomonas aeruginosa [8] and in the test on Providencia rettgeri [9] was Active.

On to `COc1cc(-c2nc3ccccc3s2)c([N+](=O)[O-])cc1OC`, for which the result in the test with Enterococcus faecium, with Listeria monocytogenes, in the test with Streptococcus pyogenes and in the test on Enterococcus faecalis was inactive. For the same compound, the result with Enterobacter cloacae [1], in the test on Morganella morganii [2], with Escherichia coli [3], in the test with Staphylococcus aureus [4], with Staphylococcus aureus [5] and in the test with Serratia marcescens [6] was Active. The result (in test [7]; with Pseudomonas aeruginosa [8]; with Providencia rettgeri [9]) was Active.

`NCCC(=O)Nc1ccccc1-c1nc2ccccc2s1`: the result in the test on Providencia rettgeri [10] and in the test with Enterobacter cloacae [12] was inactive. Besides, the result in the test on Pseudomonas aeruginosa [11], in the test on Escherichia coli [13], with Morganella morganii [14] and in the test on Serratia marcescens [15] was Active.

Regarding `C[C@H](N)C(=O)Nc1ccccc1-c1nc2ccccc2s1`, the outcome with Providencia rettgeri [10], in the test with Pseudomonas aeruginosa [11], in the test with Enterobacter cloacae [12], in the test on Escherichia coli [13], with Morganella morganii [14] and in the test with Serratia marcescens [15] was Active.
